Data published in ChEMBL document CHEMBL1128449, “Novel 4'-substituted and 4',4"-disubstituted 3 alpha-(diphenylmethoxy)tropane analogs as potent and selective dopamine uptake inhibitors” (J Med Chem, 1995).

Legend:
[1] = molecular target: Norepinephrine transporter (Rattus norvegicus) (UniProt Q9WTR4); experiment: Inhibition of [3H]desmethylimipramine binding at rat norepinephrine transporter; 10 uM
Procedure, shortened: (§1)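 Contract-lab radioligand displacement, percent inhibition at 10 μM test compound; 5HTT used [³H]citalopram at 0.7 nM final, NET used [³H]desmethylimipramine at 3.0 nM final.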

[2] = molecular target: Sodium-dependent serotonin transporter (Rattus norvegicus) (UniProt P31652); experiment: Inhibition of [3H]citalopram binding at rat serotonin transporter; 10 uM; procedure, shortened: as §1
[3] = molecular target: T1, Sodium-dependent dopamine transporter (Rattus norvegicus, UniProt P23977); experiment: Inhibition of [3H]dopamine uptake in rat caudate putamen.; assay type: functional, tissue-based
[4] = molecular target: T2, Muscarinic acetylcholine receptor M2 (Rattus norvegicus, UniProt P10980); experiment: Affinity for rat M2 acetylcholine receptor using [3H]-AF DX 384 displacement.
T2 sequence (P10980 whole entry): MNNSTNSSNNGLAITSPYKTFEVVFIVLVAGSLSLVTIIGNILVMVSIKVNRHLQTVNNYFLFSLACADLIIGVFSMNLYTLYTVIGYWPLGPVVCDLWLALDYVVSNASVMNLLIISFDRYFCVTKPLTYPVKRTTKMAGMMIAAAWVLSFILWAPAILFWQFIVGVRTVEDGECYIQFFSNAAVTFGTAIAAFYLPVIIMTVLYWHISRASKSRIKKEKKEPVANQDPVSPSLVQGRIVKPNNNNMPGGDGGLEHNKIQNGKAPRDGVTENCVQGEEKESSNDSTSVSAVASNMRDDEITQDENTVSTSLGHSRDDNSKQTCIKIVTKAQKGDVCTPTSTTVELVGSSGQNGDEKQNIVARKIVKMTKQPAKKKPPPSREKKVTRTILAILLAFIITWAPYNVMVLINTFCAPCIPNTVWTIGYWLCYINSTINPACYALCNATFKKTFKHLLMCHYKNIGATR

[5] = molecular target: T3, Muscarinic acetylcholine receptor M1 (Rattus norvegicus, UniProt P08482); experiment: Affinity for rat M1 acetylcholine receptor using [3H]pirenzepine displacement.
T3 sequence (P08482 whole entry): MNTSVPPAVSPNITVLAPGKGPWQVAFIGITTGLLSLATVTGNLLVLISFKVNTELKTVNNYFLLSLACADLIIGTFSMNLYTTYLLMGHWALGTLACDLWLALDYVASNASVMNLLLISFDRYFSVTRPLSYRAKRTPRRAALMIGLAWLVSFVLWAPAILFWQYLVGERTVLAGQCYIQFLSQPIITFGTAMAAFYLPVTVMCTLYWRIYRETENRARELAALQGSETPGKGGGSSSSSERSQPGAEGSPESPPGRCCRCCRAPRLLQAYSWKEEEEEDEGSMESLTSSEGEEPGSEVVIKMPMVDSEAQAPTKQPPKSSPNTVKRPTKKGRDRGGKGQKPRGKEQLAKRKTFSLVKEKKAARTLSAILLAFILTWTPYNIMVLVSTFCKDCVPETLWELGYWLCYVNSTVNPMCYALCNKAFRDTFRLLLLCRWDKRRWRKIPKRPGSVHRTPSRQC

[6] = molecular target: T1, Sodium-dependent dopamine transporter; experiment: Affinity for rat dopamine transporter using [3H]WIN-35428 displacement.
Procedure, shortened: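 Rat caudate putamen (male Sprague–Dawley, 200–250 g) homogenised in ice-cold modified Krebs-HEPES, pH 7.4, washed and used fresh (0.5% w/v). Filtration, scintillation counting. Ki from nonlinear least-squares fitting of three independent experiments, F test model selection.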

Chain of Norepinephrine transporter (Rattus norvegicus) (Q9WTR4 as listed by the source): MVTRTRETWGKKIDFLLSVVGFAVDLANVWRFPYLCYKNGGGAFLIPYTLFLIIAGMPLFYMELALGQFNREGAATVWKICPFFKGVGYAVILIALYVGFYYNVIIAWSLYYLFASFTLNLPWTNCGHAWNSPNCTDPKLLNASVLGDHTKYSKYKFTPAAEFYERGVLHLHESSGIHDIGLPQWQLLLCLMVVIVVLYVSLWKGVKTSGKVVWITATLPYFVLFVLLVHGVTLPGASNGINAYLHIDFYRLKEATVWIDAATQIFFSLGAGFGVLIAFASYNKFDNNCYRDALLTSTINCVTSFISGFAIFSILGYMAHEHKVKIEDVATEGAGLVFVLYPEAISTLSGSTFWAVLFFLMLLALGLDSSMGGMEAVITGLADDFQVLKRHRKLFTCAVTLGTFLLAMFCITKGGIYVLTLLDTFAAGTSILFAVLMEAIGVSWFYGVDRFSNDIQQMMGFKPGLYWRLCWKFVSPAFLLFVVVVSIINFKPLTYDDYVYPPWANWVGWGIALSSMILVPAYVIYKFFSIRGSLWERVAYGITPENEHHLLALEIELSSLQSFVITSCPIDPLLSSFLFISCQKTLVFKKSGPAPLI
Chain of Sodium-dependent serotonin transporter (Rattus norvegicus) (P31652 whole entry): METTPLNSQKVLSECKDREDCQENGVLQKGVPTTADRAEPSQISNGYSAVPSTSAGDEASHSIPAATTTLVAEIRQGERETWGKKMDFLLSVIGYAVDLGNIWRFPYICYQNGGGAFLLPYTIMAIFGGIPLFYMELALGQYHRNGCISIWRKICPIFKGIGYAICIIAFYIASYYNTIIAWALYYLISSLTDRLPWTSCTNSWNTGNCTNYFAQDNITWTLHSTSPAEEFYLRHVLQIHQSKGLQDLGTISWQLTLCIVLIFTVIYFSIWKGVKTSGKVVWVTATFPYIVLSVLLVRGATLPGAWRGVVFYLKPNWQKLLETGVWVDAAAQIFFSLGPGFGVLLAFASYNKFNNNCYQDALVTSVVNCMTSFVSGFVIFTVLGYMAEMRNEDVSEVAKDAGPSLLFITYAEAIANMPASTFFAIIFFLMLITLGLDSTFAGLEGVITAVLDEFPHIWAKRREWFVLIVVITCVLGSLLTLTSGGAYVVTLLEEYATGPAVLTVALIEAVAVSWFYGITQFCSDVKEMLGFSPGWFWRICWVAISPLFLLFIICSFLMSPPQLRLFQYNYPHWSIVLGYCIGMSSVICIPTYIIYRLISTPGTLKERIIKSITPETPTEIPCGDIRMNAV
T1 sequence (P23977 whole entry): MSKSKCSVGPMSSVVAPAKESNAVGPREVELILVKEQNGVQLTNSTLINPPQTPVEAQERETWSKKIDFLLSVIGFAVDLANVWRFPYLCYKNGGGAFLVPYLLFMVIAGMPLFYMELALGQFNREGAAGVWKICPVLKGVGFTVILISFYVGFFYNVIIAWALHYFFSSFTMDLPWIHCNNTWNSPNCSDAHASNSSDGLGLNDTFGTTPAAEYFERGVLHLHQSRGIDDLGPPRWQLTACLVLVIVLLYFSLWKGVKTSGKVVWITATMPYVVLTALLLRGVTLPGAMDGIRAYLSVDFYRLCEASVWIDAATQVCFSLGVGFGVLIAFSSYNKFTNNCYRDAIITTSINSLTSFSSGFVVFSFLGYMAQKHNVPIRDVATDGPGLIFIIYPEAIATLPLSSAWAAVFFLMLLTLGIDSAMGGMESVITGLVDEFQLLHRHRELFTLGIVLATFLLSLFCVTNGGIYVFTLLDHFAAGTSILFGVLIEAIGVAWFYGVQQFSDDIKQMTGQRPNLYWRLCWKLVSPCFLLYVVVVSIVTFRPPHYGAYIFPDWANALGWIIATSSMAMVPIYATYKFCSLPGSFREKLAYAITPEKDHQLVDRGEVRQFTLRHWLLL

## CN1[C@@H]2CC[C@H]1C[C@@H](OC(c1ccc(Cl)cc1)c1ccc(Cl)cc1)C2
[1]
  inhibition: > 43%
[2]
  inhibition: 54%

## CN1[C@@H]2CC[C@H]1C[C@@H](OC(c1ccccc1)c1ccc(O)cc1)C2 (stereo partly drawn)
[3]
  IC50: 0.677 µM
[1]
  inhibition: 27.3%
[2]
  inhibition: 23.3%

## CN1C2CCC1CC(OC(c1ccccc1)c1ccc(Cl)cc1)C2 (stereo in doubt; 7a) [listing 1 of 2 here]
[4]
  Ki: 0.0366 µM
[3]
  IC50: 0.115 µM
[5]
  Ki: 0.0036 µM
[6]
  Ki: 0.03 µM

## CN1[C@@H]2CC[C@H]1C[C@@H](OC(c1ccccc1)c1ccc(C#N)cc1)C2 (stereo partly drawn)
[3]
  IC50: 0.222 µM
[1]
  inhibition: 16%
[2]
  inhibition: 40%

## CN1[C@@H]2CC[C@H]1C[C@@H](OC(c1ccccc1)c1ccc(Cl)c(Cl)c1)C2 (stereo partly drawn)
[3]
  IC50: 0.047 µM
[6]
  Ki: 0.0211 µM
[1]
  inhibition: 56.5%
[2]
  inhibition: 66.2%

## CN1C2CCC1CC(OC(c1ccc(F)cc1)c1ccc(F)cc1)C2 (stereo not drawn)
[1]
  inhibition: 30%
[2]
  inhibition: 62%

## CCc1ccc(C(O[C@H]2C[C@H]3CC[C@@H](C2)N3C)c2ccccc2)cc1 (stereo partly drawn)
[3]
  IC50: 0.984 µM
[1]
  inhibition: 32.7%
[2]
  inhibition: 42.7%

## Cc1ccc(C(O[C@H]2C[C@H]3CC[C@@H](C2)N3C)c2ccc(C)cc2)cc1
[3]
  IC50: 2.54 µM
[1]
  inhibition: 35.1%
[2]
  inhibition: 35.5%

## CN1[C@@H]2CC[C@H]1C[C@@H](OC(c1ccccc1)c1ccc(F)cc1)C2 (stereo partly drawn)
[1]
  inhibition: 37.9%
[2]
  inhibition: 35.2%

## CN1[C@@H]2CC[C@H]1C[C@@H](OC(c1ccccc1)c1ccc(Br)cc1)C2 (stereo partly drawn)
[3]
  IC50: 0.029 µM
[1]
  inhibition: 37%
[2]
  inhibition: 39%

## CN1C2CCC1CC(OC(c1ccccc1)c1ccc(Cl)cc1)C2 (stereo in doubt; 10) [listing 1 of 2 here]
[1]
  inhibition: 27.9%
[2]
  inhibition: 37.2%

## CN1C2CCC1CC(OC(c1ccccc1)c1ccc(Cl)cc1)C2 (stereo in doubt; 7a) [listing 2 of 2 here]
[1]
  inhibition: 32%
[2]
  inhibition: 34%

## COc1ccc(C(O[C@H]2C[C@H]3CC[C@@H](C2)N3C)c2ccccc2)cc1 (stereo partly drawn)
[3]
  IC50: 0.468 µM
[6]
  Ki: 0.0784 µM
[1]
  inhibition: 30.9%
[2]
  inhibition: 30.5%

## CN1[C@@H]2CC[C@H]1C[C@@H](OC(c1ccc(F)cc1)c1ccc(Cl)c(Cl)c1)C2 (stereo partly drawn)
[3]
  IC50: 0.024 µM
[1]
  inhibition: > 57.8%
[2]
  inhibition: 80.3%

## CN1[C@@H]2CC[C@H]1C[C@@H](OC(c1ccccc1)c1ccc(C(F)(F)F)cc1)C2 (stereo partly drawn)
[3]
  IC50: 2.15 µM
[1]
  inhibition: 34.6%
[2]
  inhibition: 49.1%

## COc1ccc(C(O[C@H]2C[C@H]3CC[C@@H](C2)N3C)c2ccc(OC)cc2)cc1
[3]
  IC50: 2.88 µM
[6]
  Ki: 2 µM
[1]
  inhibition: 34%
[2]
  inhibition: 31%

## Cc1ccc(C(O[C@H]2C[C@H]3CC[C@@H](C2)N3C)c2ccccc2)cc1 (stereo partly drawn)
[3]
  IC50: 0.512 µM
[1]
  inhibition: 31.8%
[2]
  inhibition: 35.4%

## CN1C2CCC1CC(OC(c1ccccc1)c1ccc(Cl)cc1)C2 (stereo in doubt; 10) [listing 2 of 2 here]
[4]
  Ki: 0.0874 µM
[3]
  IC50: 3.52 µM
[5]
  Ki: 0.0041 µM

## CN1[C@@H]2CC[C@H]1C[C@@H](OC(c1ccc(Br)cc1)c1ccc(Br)cc1)C2
[3]
  IC50: 0.034 µM
[5]
  Ki: 0.0708 µM
[1]
  inhibition: 41.1%
[2]
  inhibition: 41%

## CN1[C@@H]2CC[C@H]1C[C@@H](OC(c1ccccc1)c1ccc([N+](=O)[O-])cc1)C2 (stereo partly drawn)
[3]
  IC50: 0.219 µM
[1]
  inhibition: 29%
[2]
  inhibition: 54%

## CN1[C@@H]2CC[C@H]1C[C@@H](OC(c1ccccc1)c1ccc(C(C)(C)C)cc1)C2 (stereo partly drawn)
[3]
  IC50: 4.46 µM
[1]
  inhibition: 37.6%
[2]
  inhibition: 24.7%
